Source: ChEMBL document CHEMBL1944596, “7,8-dichloro-1-oxo-β-carbolines as a versatile scaffold for the development of potent and selective kinase inhibitors with unusual binding modes” (J Med Chem, 2012)

Columns and labels:
[1] = biological target: Serine/threonine-protein kinase 33 (Homo sapiens) (UniProt Q9BYT3); test: Binding affinity to STK33 assessed as change in thermal denaturation at 10 uM by thermal stability shift assay
How it was run: (§1)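 Each compound was screened across a kinase panel by thermal stability shift assay. The read-out was the shift in protein melting temperature (ΔTm, in °C) relative to the unliganded kinase. A ΔTm of 4.0 °C served as the hit cutoff.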

[2] = biological target: Glycogen synthase kinase-3 beta (Homo sapiens) (UniProt P49841); test: Binding affinity to GSK3-beta assessed as change in thermal denaturation at 10 uM by thermal stability shift assay; how it was run: as §1
[3] = biological target: AP2-associated protein kinase 1 (Homo sapiens) (UniProt Q2M2I8); test: Binding affinity to AAK1 assessed as change in thermal denaturation at 10 uM by thermal stability shift assay; how it was run: as §1
[4] = biological target: T1, Dual specificity tyrosine-phosphorylation-regulated kinase 2 (Homo sapiens) (UniProt Q92630); test: Binding affinity to DYRK2 assessed as change in thermal denaturation at 10 uM by thermal stability shift assay; how it was run: as §1
T1 sequence (whole entry): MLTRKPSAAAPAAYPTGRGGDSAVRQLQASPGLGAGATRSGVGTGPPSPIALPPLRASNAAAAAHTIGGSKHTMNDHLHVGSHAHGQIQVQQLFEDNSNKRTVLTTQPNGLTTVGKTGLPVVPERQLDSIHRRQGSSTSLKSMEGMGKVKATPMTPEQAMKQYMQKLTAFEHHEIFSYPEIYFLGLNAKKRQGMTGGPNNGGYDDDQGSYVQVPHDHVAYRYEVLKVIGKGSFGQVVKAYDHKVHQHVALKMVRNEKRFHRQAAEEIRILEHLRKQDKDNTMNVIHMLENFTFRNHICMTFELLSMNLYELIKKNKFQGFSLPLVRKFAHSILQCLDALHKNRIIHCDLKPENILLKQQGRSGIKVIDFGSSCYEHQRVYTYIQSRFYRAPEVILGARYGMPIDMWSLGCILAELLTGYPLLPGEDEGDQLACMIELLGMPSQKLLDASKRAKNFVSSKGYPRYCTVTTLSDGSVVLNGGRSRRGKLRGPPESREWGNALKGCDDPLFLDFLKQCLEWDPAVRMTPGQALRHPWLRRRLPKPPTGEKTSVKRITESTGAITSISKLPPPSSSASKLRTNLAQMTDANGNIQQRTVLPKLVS

[5] = biological target: Serine/threonine-protein kinase pim-1 (Homo sapiens, UniProt P11309); test: Binding affinity to PIM1 assessed as change in thermal denaturation at 10 uM by thermal stability shift assay; how it was run: as §1
[6] = biological target: Tyrosine-protein kinase Fes/Fps (Homo sapiens) (UniProt P07332); test: Binding affinity to FES assessed as change in thermal denaturation at 10 uM by thermal stability shift assay; how it was run: as §1
[7] = biological target: Casein kinase II subunit alpha' (Homo sapiens) (UniProt P19784); test: Binding affinity to CK2alpha2 assessed as change in thermal denaturation at 10 uM by thermal stability shift assay; how it was run: as §1
[8] = biological target: Protein kinase C gamma type (Homo sapiens) (UniProt P05129); test: Binding affinity to PKCgamma assessed as change in thermal denaturation at 10 uM by thermal stability shift assay; how it was run: as §1
[9] = biological target: BMP-2-inducible protein kinase (Homo sapiens) (UniProt Q9NSY1); test: Binding affinity to BIKE assessed as change in thermal denaturation at 10 uM by thermal stability shift assay; how it was run: as §1
[10] = biological target: Dual specificity protein kinase CLK1 (Homo sapiens) (UniProt P49759); test: Binding affinity to CLK1 assessed as change in thermal denaturation at 10 uM by thermal stability shift assay; how it was run: as §1
[11] = Binding affinity to RSK4beta assessed as change in thermal denaturation at 10 uM by thermal stability shift assay; how it was run: as §1
[12] = biological target: T2, cAMP-dependent protein kinase catalytic subunit PRKX (Homo sapiens) (UniProt P51817); test: Binding affinity to PRKX assessed as change in thermal denaturation at 10 uM by thermal stability shift assay; how it was run: as §1
T2 sequence (whole entry): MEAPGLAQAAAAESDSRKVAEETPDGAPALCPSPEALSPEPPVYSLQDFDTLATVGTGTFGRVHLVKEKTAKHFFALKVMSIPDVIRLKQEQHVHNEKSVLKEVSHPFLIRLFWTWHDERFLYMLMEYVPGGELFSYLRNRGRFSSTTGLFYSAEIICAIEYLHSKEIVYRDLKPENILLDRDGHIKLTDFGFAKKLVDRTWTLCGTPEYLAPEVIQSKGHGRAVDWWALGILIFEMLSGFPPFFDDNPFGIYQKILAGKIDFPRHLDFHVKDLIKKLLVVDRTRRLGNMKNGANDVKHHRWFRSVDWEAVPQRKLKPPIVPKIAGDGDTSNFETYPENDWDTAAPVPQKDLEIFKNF

[13] = biological target: Death-associated protein kinase 3 (Homo sapiens) (UniProt O43293); test: Binding affinity to N-terminus His6-tagged DAPK3 expressed in Escherichia coli BL21 (DE3) cells coexpressing pCOEX assessed as change in thermal denaturation at 10 uM by thermal stability shift assay
How it was run: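 DAPK3 was expressed in E. coli grown in TB with kanamycin and chloramphenicol at 37 °C, cooled to 25 °C, and induced with 0.5 mM IPTG. Binding was read as thermal-shift ΔTm in °C.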

[14] = biological target: T3, Myosin light chain kinase family member 4 (Homo sapiens) (UniProt Q86YV6); test: Binding affinity to SGK085 assessed as change in thermal denaturation at 10 uM by thermal stability shift assay; how it was run: as §1
T3 sequence (whole entry): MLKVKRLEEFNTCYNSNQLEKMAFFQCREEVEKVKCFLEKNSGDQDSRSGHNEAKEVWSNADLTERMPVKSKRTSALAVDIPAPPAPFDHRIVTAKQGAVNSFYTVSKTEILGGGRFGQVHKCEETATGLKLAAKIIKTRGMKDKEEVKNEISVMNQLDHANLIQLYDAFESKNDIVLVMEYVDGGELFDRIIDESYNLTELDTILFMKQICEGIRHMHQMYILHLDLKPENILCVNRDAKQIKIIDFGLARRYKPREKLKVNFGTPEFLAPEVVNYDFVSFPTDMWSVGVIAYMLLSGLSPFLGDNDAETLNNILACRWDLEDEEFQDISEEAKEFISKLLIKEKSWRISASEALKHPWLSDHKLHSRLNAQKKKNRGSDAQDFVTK

[15] = biological target: Ribosomal protein S6 kinase alpha-1 (Homo sapiens) (UniProt Q15418); test: Binding affinity to RSK1 assessed as change in thermal denaturation at 10 uM by thermal stability shift assay
[16] = biological target: Serine/threonine-protein kinase pim-3 (Homo sapiens, UniProt Q86V86); test: Binding affinity to PIM3 assessed as change in thermal denaturation at 10 uM by thermal stability shift assay; how it was run: as §1
[17] = biological target: Serine/threonine-protein kinase PLK1 (Homo sapiens) (UniProt P53350); test: Binding affinity to PLK1 assessed as change in thermal denaturation at 10 uM by thermal stability shift assay; how it was run: as §1
Chain of Serine/threonine-protein kinase PLK1 (Homo sapiens) (P53350 whole entry): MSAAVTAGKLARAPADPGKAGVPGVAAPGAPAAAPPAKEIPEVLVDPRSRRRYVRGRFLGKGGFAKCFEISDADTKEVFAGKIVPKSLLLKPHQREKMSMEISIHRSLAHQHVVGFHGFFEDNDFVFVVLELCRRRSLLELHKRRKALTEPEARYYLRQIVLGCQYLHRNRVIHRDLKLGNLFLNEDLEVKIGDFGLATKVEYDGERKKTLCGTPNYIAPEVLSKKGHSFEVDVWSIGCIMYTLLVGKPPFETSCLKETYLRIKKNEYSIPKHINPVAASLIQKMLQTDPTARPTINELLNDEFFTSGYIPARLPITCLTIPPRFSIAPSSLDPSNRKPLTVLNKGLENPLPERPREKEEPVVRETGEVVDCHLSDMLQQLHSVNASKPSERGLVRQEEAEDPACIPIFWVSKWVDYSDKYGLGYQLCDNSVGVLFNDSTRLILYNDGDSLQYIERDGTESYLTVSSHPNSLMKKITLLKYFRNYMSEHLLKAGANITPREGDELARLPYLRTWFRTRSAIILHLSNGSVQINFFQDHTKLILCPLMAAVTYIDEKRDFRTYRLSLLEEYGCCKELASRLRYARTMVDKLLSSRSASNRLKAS

Chain of Tyrosine-protein kinase Fes/Fps (Homo sapiens) (P07332 whole entry): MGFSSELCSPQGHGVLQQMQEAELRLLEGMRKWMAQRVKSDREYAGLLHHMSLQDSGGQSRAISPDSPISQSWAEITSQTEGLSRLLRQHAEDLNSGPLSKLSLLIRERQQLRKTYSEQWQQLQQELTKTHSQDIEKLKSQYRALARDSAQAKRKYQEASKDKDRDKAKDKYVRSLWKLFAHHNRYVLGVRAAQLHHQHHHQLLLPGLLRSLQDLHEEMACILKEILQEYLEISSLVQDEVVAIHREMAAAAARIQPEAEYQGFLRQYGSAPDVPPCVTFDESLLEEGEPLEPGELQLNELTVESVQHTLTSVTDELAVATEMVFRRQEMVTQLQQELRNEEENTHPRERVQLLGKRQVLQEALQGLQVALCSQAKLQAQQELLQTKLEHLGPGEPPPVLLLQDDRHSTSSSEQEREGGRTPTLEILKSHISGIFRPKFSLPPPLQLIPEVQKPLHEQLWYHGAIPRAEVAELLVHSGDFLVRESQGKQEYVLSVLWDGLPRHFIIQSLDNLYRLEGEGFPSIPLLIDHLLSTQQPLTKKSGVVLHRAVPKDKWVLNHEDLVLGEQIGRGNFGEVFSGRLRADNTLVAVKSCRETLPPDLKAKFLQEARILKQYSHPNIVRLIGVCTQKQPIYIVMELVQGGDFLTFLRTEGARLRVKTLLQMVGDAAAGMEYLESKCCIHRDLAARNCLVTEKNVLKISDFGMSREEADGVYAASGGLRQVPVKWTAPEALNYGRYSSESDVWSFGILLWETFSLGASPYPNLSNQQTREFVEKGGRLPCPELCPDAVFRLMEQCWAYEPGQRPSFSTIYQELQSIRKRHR
Chain of Ribosomal protein S6 kinase alpha-1 (Homo sapiens) (Q15418 whole entry, looked up): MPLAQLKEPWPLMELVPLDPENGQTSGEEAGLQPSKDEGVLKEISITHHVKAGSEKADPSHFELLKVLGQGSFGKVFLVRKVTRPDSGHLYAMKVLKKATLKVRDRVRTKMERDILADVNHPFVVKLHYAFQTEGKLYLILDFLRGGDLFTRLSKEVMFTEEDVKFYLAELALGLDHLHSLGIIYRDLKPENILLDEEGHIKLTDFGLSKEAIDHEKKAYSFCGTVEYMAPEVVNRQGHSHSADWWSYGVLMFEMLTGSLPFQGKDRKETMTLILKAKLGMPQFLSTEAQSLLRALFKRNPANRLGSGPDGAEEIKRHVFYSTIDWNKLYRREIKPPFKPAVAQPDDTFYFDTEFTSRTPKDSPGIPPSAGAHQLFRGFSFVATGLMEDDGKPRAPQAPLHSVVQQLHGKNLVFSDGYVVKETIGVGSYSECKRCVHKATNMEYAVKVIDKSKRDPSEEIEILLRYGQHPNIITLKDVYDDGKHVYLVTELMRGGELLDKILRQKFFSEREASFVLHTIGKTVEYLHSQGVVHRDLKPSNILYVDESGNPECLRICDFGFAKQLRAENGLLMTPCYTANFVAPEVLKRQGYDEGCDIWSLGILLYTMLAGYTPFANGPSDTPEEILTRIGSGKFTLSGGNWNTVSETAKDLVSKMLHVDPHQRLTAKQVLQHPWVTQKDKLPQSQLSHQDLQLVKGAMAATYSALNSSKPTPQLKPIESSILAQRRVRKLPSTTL
Chain of Casein kinase II subunit alpha' (Homo sapiens) (P19784 whole entry, looked up): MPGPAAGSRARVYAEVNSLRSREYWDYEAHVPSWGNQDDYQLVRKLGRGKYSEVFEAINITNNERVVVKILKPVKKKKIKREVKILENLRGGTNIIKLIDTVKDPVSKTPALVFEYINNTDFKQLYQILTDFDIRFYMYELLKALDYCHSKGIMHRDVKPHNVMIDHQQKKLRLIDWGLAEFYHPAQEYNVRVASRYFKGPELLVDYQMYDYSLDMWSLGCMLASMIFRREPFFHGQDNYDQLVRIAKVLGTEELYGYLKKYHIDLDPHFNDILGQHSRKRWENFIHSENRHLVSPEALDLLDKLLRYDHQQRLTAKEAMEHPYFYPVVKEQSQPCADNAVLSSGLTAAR
Chain of Death-associated protein kinase 3 (Homo sapiens) (O43293 whole entry, looked up): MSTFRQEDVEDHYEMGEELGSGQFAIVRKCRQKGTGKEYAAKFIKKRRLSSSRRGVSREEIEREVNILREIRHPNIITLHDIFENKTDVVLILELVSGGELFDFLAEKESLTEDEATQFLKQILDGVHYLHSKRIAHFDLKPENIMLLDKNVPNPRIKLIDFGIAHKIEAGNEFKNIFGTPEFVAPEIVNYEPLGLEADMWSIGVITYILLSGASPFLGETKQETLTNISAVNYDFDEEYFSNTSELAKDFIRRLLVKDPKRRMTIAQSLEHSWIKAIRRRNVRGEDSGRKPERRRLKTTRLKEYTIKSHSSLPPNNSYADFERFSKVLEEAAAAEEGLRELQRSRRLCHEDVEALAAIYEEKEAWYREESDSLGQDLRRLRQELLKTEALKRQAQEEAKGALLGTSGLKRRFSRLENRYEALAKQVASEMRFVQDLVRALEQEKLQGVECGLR
Chain of Glycogen synthase kinase-3 beta (Homo sapiens) (P49841 whole entry, looked up): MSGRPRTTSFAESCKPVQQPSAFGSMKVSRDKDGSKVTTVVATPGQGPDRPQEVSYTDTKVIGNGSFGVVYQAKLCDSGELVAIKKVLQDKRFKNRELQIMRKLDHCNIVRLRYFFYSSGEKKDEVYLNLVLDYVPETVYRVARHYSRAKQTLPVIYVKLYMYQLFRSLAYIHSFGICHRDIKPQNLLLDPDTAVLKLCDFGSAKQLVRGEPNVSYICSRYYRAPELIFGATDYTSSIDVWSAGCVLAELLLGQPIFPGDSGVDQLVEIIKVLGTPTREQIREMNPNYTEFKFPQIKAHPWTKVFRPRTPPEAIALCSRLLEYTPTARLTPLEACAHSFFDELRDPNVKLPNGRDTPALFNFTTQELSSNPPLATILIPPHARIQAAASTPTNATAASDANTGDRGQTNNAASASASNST
Chain of Serine/threonine-protein kinase pim-1 (P11309 whole entry, looked up): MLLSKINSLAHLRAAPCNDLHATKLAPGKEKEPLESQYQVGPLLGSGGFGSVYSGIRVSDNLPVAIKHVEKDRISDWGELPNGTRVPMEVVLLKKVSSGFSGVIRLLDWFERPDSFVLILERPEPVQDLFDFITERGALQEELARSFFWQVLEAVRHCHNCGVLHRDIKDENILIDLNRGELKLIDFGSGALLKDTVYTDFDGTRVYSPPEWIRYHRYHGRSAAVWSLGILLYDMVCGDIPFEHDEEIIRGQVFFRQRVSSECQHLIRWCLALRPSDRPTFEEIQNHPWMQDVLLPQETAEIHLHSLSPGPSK

Structure (SMILES)	ΔTm [1] [°C]	ΔTm [2] [°C]	ΔTm [3] [°C]	ΔTm [4] [°C]	ΔTm [5] [°C]	ΔTm [6] [°C]	ΔTm [7] [°C]	ΔTm [8] [°C]	ΔTm [9] [°C]	ΔTm [10] [°C]	ΔTm [11] [°C]	ΔTm [12] [°C]	ΔTm [14] [°C]	ΔTm [15] [°C]	ΔTm [16] [°C]	ΔTm [17] [°C]	ΔTm [13] [°C]
Cn1c2c(c3ccc(Cl)c(Cl)c31)C(C#N)C1(CCOCC1)NC2=O (stereo unspecified)	0.7	3.4	2.6	1	4.8	0	1	1	2.3	4.6	0	1.4	0.5	0.6	4.7	0.8	3.1
CC1(C)NC(=O)c2[nH]c3c(Cl)c(Cl)ccc3c2C1C#N (stereo unspecified)	1.1	4.7	1.1	1.3	3.5	-0.2	1.9	0.7	1.2	5.3	0.1	1.2	3.1	1.4	4	4	2
Cn1c2c(c3ccc(Cl)c(Cl)c31)C(C#N)C(C)(C)NC2=O (stereo unspecified)	2.2	5.6	2.2	2	5.7	-0.3	2.1	1.7	2.8	6.4	2.3	2.8	2	1.8	6.2	4.9	3.4
Cn1c2c(c3ccc(Cl)c(Cl)c31)C(CN)C(C)(C)NC2=O (racemic)	0.9	0.6	0.8	0.2	3.6	0.3	0.5	1.7	1.7	5.1	0.7	3.3	0.2	0.4	3.7	-0.6	3.6
Cn1c2c(c3ccc(Cl)c(Cl)c31)C(C#N)C1(CCNCC1)NC2=O (racemic)	5.9	3.9	1.5	3.6	10.7	4	4.2	6.1	1	7	0.8	5.8	3.5	1	9.6	1.4	10.6

More lines, main results first:

ΔTm [1] [°C]	ΔTm [2] [°C]	ΔTm [3] [°C]	ΔTm [4] [°C]	ΔTm [5] [°C]	ΔTm [6] [°C]	ΔTm [7] [°C]	ΔTm [8] [°C]	ΔTm [9] [°C]	ΔTm [10] [°C]	ΔTm [11] [°C]	ΔTm [12] [°C]	ΔTm [14] [°C]	ΔTm [15] [°C]	ΔTm [16] [°C]	ΔTm [17] [°C]	Structure (SMILES)	ΔTm [13] [°C]
0.2	2.5	1.5	0.7	3.8	0	1	0.5	1.3	4.8	0.1	0.7	0.1	0.5	3.8	1.3	Cn1c2c(c3ccc(Cl)c(Cl)c31)C(C#N)C1(CCCC1)NC2=O (stereo unspecified)	1.5
1	1.8	0.6	0.5	0.9	0	0.7	0.4	1.1	2.4	0.1	0.5	1.7	0.4	1.3	3.2	Cn1c2c(c3ccccc31)C(C#N)C(C)(C)NC2=O (stereo unspecified)	0.6
1.2	4.6	3.9	1.6	1.6	0.2	2.1	1.2	5.3	3.9	1.4	0.3	5.5	1.7	2.3	3.1	Cn1c2c(Cl)c(Cl)ccc2c2cn[nH]c(=O)c21	4
